High-throughput results (PubChem)
Only some compounds are listed: those with a hit (about 2.3% of all), similar ones and a draw of the others.
TRPC4 act = activators of mouse TRPC4 channel, primary screen, Fluo4 calcium, HEK293 TRPC4beta/mu-opioid cells. Fluo4 calcium fluorescence; hits give high values. hit rate 0.49% among 310,000. B-score at 10 µM. Short transient receptor potential channel 4 (Mus musculus), Q9QUQ5. AID 2237, 2010;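 active = B-score above 5 SD of library B-scores, and initial fluorescence ratio not above library mean plus 5 SD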;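 also: positive B-score marks a calcium rise read as TRPC4 activation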
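Assay system: HEK293 stable line with TRPC4beta plus mu-opioid receptor; schedule: 45 min room-temperature Fluo4 loading, 110 s read; technique: kinetic Fluo4 calcium fluorescence; evaluation: integrated baseline-normalised fluorescence ratio, converted to per-well B score; controls: buffer (low) and maximal DAMGO (high)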
TRPC4 potent = positive allosteric modulators of TRPC4, primary screen, cell-based, mouse TRPC4beta, HEK293 mu-opioid, Fluo-4 calcium; hit rate 0.42% among 310,000; DAMGO EC20, Fluo-4 Ca2+ flux; hits give high values; AID 2227, 2009; Short transient receptor potential channel 4 (Mus musculus), Q9QUQ5; B-score at 10 µM;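 active = B-score of calcium response area above 5 SD of library B-scores, with initial fluorescence ratio within 5 SD of library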;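 also: B-score of integrated fluorescence ratio over time as area under calcium response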
TRPC6 inh = mouse TRPC6 channel inhibitors, primary screen, cell-based, HEK293, membrane potential dye; ACh-evoked depolarization; hits give low values; Short transient receptor potential channel 6 (Mus musculus), Q61143; hit rate 1.1% among 310,000; B-score at 10 µM; AID 2553, 2010;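 active = B-score under library mean minus 3 SD, initial fluorescence not abnormally high, positive integrated signal ratio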;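 also: B-score derived from integrated fluorescence ratio over the kinetic read; more negative B-score means stronger inhibition of depolarization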
Target sequence (Q61143 whole entry, looked up): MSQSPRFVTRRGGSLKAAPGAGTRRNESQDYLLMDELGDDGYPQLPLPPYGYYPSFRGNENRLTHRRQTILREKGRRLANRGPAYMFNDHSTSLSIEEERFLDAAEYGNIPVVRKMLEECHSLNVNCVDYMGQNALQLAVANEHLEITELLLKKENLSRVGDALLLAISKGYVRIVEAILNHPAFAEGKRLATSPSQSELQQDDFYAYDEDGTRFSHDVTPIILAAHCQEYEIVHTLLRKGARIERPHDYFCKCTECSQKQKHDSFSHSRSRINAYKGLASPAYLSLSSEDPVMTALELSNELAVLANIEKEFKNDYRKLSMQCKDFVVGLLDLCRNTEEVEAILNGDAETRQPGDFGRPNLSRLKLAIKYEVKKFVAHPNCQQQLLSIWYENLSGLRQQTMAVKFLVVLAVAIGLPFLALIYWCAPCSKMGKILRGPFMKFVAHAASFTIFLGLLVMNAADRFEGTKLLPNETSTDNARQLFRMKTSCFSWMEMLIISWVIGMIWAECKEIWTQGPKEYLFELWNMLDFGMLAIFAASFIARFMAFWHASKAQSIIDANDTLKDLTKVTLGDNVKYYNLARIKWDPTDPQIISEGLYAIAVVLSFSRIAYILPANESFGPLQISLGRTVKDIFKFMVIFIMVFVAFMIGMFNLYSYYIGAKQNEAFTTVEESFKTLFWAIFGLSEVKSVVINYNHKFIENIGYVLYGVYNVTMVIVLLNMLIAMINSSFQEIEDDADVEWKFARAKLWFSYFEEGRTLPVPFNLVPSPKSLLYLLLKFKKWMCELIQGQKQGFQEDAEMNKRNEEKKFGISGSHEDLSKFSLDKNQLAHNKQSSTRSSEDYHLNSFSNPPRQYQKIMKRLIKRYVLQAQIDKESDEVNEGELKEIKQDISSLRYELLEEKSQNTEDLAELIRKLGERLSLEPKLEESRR
TRPC6 act = mouse TRPC6 channel activators, primary screen, cell-based, HEK293, membrane potential dye | Short transient receptor potential channel 6 (Mus musculus), Q61143 | HEK293-TRPC6 membrane potential dye fluorescence; hits give high values | B-score at 10 µM | hit rate 0.13% among 310,000;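 active = B-score of the integrated fluorescence ratio above library mean plus 3 SD, and starting fluorescence ratio within library mean plus 5 SD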;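 also: higher score means more depolarization so channel activation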
TRPC4 block = inhibitors of mouse TRPC4 channel, primary screen, Fluo4 calcium, HEK293 TRPC4beta/mu-opioid cells; Short transient receptor potential channel 4 (Mus musculus), Q9QUQ5; DAMGO-evoked Fluo4 calcium flux; hits give low values; hit rate 0.39% among 300,000; B-score at 10 µM; AID 2247, 2010;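 active = B-score over 3 SD under the library average, no early fluorescence shift, positive overall ratio signal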
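Assay system: HEK293 cells with stable TRPC4beta plus mu-opioid receptor expression. Dosing: single dose. Measured by: Fluo4 Ca2+ flux fluorescence. Also added: DAMGO in two steps, submaximal then maximal. Read-out: B score from integrated Fluo4 fluorescence ratio.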
TRPC4 spec 2 = mouse TRPC4 off-target activity of TRPC6 inhibitors, second screen. inhibition, % at 10 µM. shares compounds with TRPC6 inh. AID 2776. hit rate 42% among 920. HEK293 TRPC4/MOR, membrane potential dye fluorescence; channel activated by saturating DAMGO dose;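 active = compounds whose fluorescence signal differed from control wells by over 3 SD, either direction, in both duplicate plates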
TRPC4 spec = mouse TRPC4 modulation by TRPC6 hits, confirmation, selectivity assay for TRPC6 inhibitor project, cell-based, HEK293 TRPC4/mu-opioid, membrane potential dye. shares compounds with TRPC6 inh. membrane potential fluorescence. activity change, negative = inhibition, % at 10 µM. hit rate 61% among 920. AID 2777, 2010;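 active = rise or fall in signal beyond 3 SD of buffer-only wells in both replicate plates, either sign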;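 also: integrated kinetic ratio of fluorescence range over baseline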
HEK293 MPD ctr 2-1 = nonspecific membrane potential effects, parental HEK293, confirmation, counter-screen for TRPC6 inhibitor project, cell-based, second counter screen. parental HEK293 membrane potential dye fluorescence; maximal acetylcholine challenge after compound addition. AID 2779, 2010. shares compounds with TRPC6 inh. hit rate 31% among 920. signal change vs control, % at 10 µM;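 active = membrane potential signal moving either way by over 3 SD of the maximum-effect control, in both duplicate plates, meaning non-specific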
HEK293 MPD ctr-1 = membrane potential modulation in parental HEK293, confirmation, counter-screen for TRPC6 inhibitor project, cell-based | shares compounds with TRPC6 inh | parental HEK293 membrane potential dye fluorescence | membrane potential signal change, % at 10 µM | hit rate 60% among 920 | AID 2780, 2010;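 active = membrane potential signal shifting up or down by more than 3 SD of buffer-only wells, on both duplicate plates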
HEK293 MPD ctr-2 = parental HEK293 membrane potential modulation, confirmation, counter-screen for TRPC6 modulator project, cell-based; shares compounds with TRPC6 inh; membrane potential dye fluorescence; membrane potential signal change, % at 10 µM; hit rate 51% among 2,400; AID 488924, 2010;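 active = membrane potential signal moves up or down beyond 5 SD from buffer-only wells, on both duplicate plates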
HEK293 MPD ctr 2-2 = second check of TRPC6 modulator effects in parental HEK293 cells; hit rate 14% among 2,400; AID 488926; shares compounds with TRPC6 inh; membrane potential dye fluorescence; after compound, maximal acetylcholine stimulation; inhibition, % at 10 µM;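 active = membrane potential signal drops by more than 5 SD from the mean control signal, in both duplicate plates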;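 also: plate controls were acetylcholine ECmax control wells for no effect and buffer only wells for full effect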
TRPC4 ctr mod = TRPC4 modulation by TRPC6 hit compounds, confirmation, selectivity assay for TRPC6 modulator project, cell-based, HEK293 TRPC4/mu-opioid, membrane potential dye, mouse; shares compounds with TRPC6 inh; AID 488927, 2010; percent change from control (negative = decrease, positive = increase), % at 10 µM; membrane potential fluorescence; hit rate 69% among 2,400;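 active = membrane potential signal moved up or down beyond 5 SD of buffer control wells, in both duplicate plates, actives on both sides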;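 also: plate controls were assay buffer wells for no effect and DAMGO maximal-effect wells for full effect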
TRPC4/MOR inh 2 = mouse TRPC4 off-target activity of TRPC6 modulators, second screen | inhibition, % at 10 µM | HEK293 TRPC4/mu-opioid, membrane potential dye fluorescence; stimulated with maximal-effect DAMGO | shares compounds with TRPC6 inh | hit rate 55% among 2,400;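 active = drop in membrane potential signal beyond 5 SD of the control wells in both duplicate plates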;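 also: TRPC4 counter screen for TRPC6 hits run under conditions tuned for TRPC6 not TRPC4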
TRPC6 block conf = mouse TRPC6 channel inhibitors, confirmation, HEK293 cells, membrane potential dye, duplicate; shares compounds with TRPC6 inh; ACh-evoked depolarization; inhibition, % at 10 µM; hit rate 43% among 3,300;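 active = fluorescence ratio falls more than 5 SD below the full-stimulation control mean, in both duplicate runs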;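 also: integrated fluorescence ratio of peak minus minimum over baseline after agonist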
TRPC6 act confirm = mouse TRPC6 channel activators, confirmation, HEK293 cells, membrane potential dye, duplicate | shares compounds with TRPC6 inh | HEK293-TRPC6 membrane potential dye fluorescence, FDSS | activation, % at 10 µM | hit rate 11% among 2,800 | AID 488961, 2010;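 active = ratio signal rise beyond 5 SD above unstimulated control wells' mean, seen in both duplicate runs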;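 also: plate controls were buffer EC0 wells for no effect and acetylcholine ECmax response for full effect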
* marks the source's active call; other numbers are inactive results; i = inactive; . = no result shown.

SMILES	TRPC4 act	TRPC4 potent	TRPC6 inh	TRPC6 act	TRPC4 block	HEK293 MPD ctr-2	HEK293 MPD ctr 2-2	TRPC4 ctr mod	TRPC4/MOR inh 2	TRPC6 block conf	TRPC6 act confirm	others
Cc1cc(-c2ccc(C)c(S(=O)(=O)NCC3CCN(Cc4ccccc4F)CC3)c2)on1	i	i	-5.03*	i	i	i	i	i	75.5%*	36.5%*	i
O=c1c2ccccc2n(CC(O)CN2CCCCC2)c2ccccc12 (stereo not drawn)	i	i	-5.16*	i	i	-104.5%*	i	-16.0%*	49.0%*	i	i
COc1ccccc1C1NC(=O)NC(C)=C1C(=O)OC1CCC(C)CC1 (stereo not drawn)	i	i	i	i	i	.	.	.	.	.	.
O=C(O)c1ccc(N=C2NC(=O)C(CO)(CO)S2)cc1	i	i	i	i	i	.	.	.	.	.	.
CS(=O)(=O)N(CC(=O)N1CCN(c2ccccc2)CC1)Cc1ccc(Cl)cc1	i	i	-5.63*	i	i	i	i	13.0%*	i	i	i
Cc1cc(N/N=C/c2ccc(O)cc2)c2cccc(C)c2n1	i	i	i	i	i	.	.	.	.	.	.
S=C(NCCC(c1ccccc1)c1ccccc1)Nc1cccc(Cl)c1	i	i	i	i	i	.	.	.	.	.	.
Cc1cccc(CSC(Nc2ccc(F)cc2)=C(C#N)C#N)c1	i	i	-5.22*	i	i	123.5%*	i	20.0%*	48.5%*	56.5%*	i
O=C1c2cccc3cccc(c23)C(=O)N1CCN1CCN(CC(O)COc2ccccc2)CC1 (stereo not drawn)	i	i	-5.19*	i	i	i	i	i	i	i	i
Cc1cnn(Cc2cccnc2)c1N	i	i	i	i	i	.	.	.	.	.	.
Cc1cc(C)n2nc(C(=O)N/N=C/c3ccco3)nc2n1	i	i	-6.56*	i	i	-275.0%*	i	-50.0%*	32.5%*	i	i
Cc1cc(C)c2nc(C)cc(Nc3ccc(C(=O)NCCO)cc3)c2c1	i	i	-10.4*	i	i	.	.	.	.	56.2%*	i	TRPC4 spec 2=i;TRPC4 spec=-19.9%*;HEK293 MPD ctr 2-1=-46.5%*;HEK293 MPD ctr-1=-307.5%*
C=CCOc1ccc2c(OC)c3ccoc3nc2c1OC	i	i	-11.3*	16.1*	i	i	i	17.5%*	i	51.5%*	85.5%*
O=C(CN1CCOc2ccccc21)N1CCN(c2cccc(Cl)c2)CC1	i	i	-5.48*	i	i	i	i	i	36.0%*	i	i
COc1ccc(C(=O)N/C(=C/c2ccc(Cl)cc2)C(=O)Nc2ccc(C(=O)O)cc2)cc1	i	i	i	i	i	.	.	.	.	.	.
Cc1ccc(S(=O)(=O)c2nnn3c2nc(NC2CCN(Cc4ccccc4)CC2)c2ccccc23)cc1C	i	i	i	i	i	.	.	.	.	.	.
CC(C)OC(=O)c1cccc(C(=O)Nc2cccc(NC(=O)c3cccc(C(=O)OC(C)C)n3)n2)n1	i	i	i	i	i	.	.	.	.	.	.
Cc1onc(-c2ccccc2Cl)c1C(=O)Nc1nnc(Cc2ccc(Cl)cc2)s1	i	i	-6.62*	i	i	.	.	.	.	i	i	TRPC4 spec 2=i;TRPC4 spec=i;HEK293 MPD ctr 2-1=i;HEK293 MPD ctr-1=i
COc1ccccc1CCNC(=O)CN1C(=O)c2ccccc2S1(=O)=O	i	i	i	i	i	.	.	.	.	.	.
O=C1Nc2ccccc2OC1CC(=O)N1CCN(c2cccc(C(F)(F)F)c2)CC1 (stereo not drawn)	i	i	-9.73*	i	i	.	.	.	.	i	i	TRPC4 spec 2=i;TRPC4 spec=i;HEK293 MPD ctr 2-1=i;HEK293 MPD ctr-1=i
COC(=O)c1[nH]c2ccc(C)cc2c1NC(=O)CCN1CCN(C2CCCCC2)CC1	i	i	i	i	i	.	.	.	.	.	.
CN(C)CCC#CC(O)(c1ccccc1)c1ccccc1	i	i	-5.69*	i	i	i	98.0%*	7.0%*	i	83.5%*	.
CCN(CC)CCNc1cc(C)nc2c1C(=O)C(=O)C=C2N1CCCCC1	i	i	-7.46*	i	i	-273.5%*	i	-46.5%*	39.0%*	i	i
